Data taken from ChEMBL document CHEMBL4609986 (Bioorg Med Chem, 2020).

What was measured:
[1] = Apparent permeability in human Caco2 cells measured after 2 hrs by LC-MS/MS analysis; assay type: ADME, cell-based, Caco-2; settings: Caco-2
How it was run: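 Caco-2 monolayers grown on polycarbonate filter inserts (5 × 10⁵ cells/well seeded) and differentiated 21 ± 4 days. Transport run in HBSS with 25 mM HEPES, pH 7.4, 37 °C; compound added donor side. Receiver sampled over 2 h, donor at 0 and 2 h; LC-MS/MS with internal standard. Papp = (dC_rec/dt)/(A × C0,donor) × 10^6.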

[2] = target: T1, Dual specificity tyrosine-phosphorylation-regulated kinase 1A (Homo sapiens, UniProt Q13627); experiment: Inhibition of human DYRK1A transfected in HEK293T cells co-transfected with Renilla plasmid, pGL3-NFAT and NFATc1 assessed as derepression of NFAT-dependent luciferase activity measured after 48 hrs by luciferase assay; assay type: cell-based, HEK-293T
How it was run: (§1)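 HEK293T cells transfected with PEI using DYRK1A, Renilla plasmid, IL-2-based pGL3-NFAT firefly reporter and NFATc1. Next day the same transfected population was split into 96-well plates; 6 h later cells were treated for 48 h (11-point dose curve, n = 4), then lysed. EC50 from firefly/Renilla ratio, 4-parameter agonist fit. CC50 from loss of constitutive Renilla signal, 4-parameter inhibitor fit.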

[3] = target: T2, Tyrosine-protein kinase ABL1 (Homo sapiens, UniProt P00519); experiment: Inhibition of wild-type human non-phosphorylated ABL1 (S229 to K512 residues) expressed in mammalian expression system assessed as residual activity at 500 nM by Kinomescan method relative to control
T2 sequence (P00519 whole entry, the tested form may be a part): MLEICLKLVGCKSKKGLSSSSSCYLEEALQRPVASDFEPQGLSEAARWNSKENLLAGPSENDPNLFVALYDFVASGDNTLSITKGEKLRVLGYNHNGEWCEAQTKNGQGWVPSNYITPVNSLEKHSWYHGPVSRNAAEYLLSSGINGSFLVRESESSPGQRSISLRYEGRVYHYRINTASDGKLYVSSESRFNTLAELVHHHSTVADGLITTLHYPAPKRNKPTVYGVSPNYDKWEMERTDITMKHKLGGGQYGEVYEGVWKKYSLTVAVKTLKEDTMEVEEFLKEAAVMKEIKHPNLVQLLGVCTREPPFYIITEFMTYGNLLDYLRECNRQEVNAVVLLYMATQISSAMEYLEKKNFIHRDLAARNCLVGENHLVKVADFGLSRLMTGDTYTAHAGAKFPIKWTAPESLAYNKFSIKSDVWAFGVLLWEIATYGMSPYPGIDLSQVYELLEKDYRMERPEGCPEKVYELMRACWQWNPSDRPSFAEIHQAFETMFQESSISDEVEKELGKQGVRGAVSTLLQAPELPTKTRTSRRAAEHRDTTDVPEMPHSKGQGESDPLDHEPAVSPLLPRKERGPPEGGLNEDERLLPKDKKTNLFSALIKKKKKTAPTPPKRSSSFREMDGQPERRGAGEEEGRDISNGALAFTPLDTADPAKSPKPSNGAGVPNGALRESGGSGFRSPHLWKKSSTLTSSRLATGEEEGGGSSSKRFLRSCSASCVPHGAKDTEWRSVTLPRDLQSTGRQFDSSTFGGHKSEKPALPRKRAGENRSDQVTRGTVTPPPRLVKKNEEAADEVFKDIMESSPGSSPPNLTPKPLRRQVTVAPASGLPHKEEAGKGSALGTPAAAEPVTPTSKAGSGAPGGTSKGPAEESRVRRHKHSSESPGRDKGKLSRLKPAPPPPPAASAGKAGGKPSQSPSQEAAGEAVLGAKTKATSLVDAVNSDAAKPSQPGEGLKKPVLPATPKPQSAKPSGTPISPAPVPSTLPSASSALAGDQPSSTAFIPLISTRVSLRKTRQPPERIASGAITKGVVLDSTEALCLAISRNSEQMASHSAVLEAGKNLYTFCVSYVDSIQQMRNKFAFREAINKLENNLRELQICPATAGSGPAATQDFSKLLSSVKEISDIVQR
How it was run: (§2)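 Kinase panel of 468 kinases, scored as residual activity at 100 nM or 500 nM test compound.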

Homo sapiens = species: Homo sapiens; experiment: Selectivity index, ratio of CC50 for human HEK293T cells transfected with DYRK1A co-tranfected with Renilla plasmid, pGL3-NFAT and NFATc1 assessed as reduction in luciferase activity by measuring cell number to EC50 for human DYRK1A transfected in HEK293T cells co-transfected with Renilla plasmid, pGL3-NFAT and NFATc1 assessed as derepression of NFAT-dependent luciferase activity measured after 48 hrs by luciferase assay; assay type: cell-based; how it was run: as §1
AURKB (Aurora kinase B) [4] = target: T3, AURKB (Aurora kinase B) (Homo sapiens, UniProt Q96GD4); experiment: Inhibition of AURKB in human HEK293T cells assessed as reduction in cell viability at 30 nM measured after 48 hrs in presence of 3 uM MK-5108 relative to control; assay type: cell-based, HEK-293T
T3 sequence (Q96GD4 whole entry): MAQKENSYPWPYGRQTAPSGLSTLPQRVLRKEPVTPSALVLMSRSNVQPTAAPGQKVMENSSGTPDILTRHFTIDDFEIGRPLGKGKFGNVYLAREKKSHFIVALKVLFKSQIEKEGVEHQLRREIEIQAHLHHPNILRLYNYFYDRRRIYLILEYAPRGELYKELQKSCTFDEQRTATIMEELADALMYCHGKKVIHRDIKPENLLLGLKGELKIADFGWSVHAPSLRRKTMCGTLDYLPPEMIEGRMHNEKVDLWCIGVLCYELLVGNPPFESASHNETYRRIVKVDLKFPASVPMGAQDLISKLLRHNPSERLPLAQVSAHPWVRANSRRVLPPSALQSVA
How it was run: (§3)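 HEK293T cells treated 48 h with the compound alone or combined with a second kinase inhibitor at the stated level, then fixed, stained and counted. Cell number expressed as a percentage of untreated wells; n = 4-16.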

[5] = target: Dual specificity mitogen-activated protein kinase kinase 1 (Homo sapiens) (UniProt Q02750); experiment: Inhibition of wild-type human full length MEK1 (M1 to V393 residues) expressed in mammalian expression system assessed as residual activity at 500 nM by Kinomescan method relative to control; how it was run: as §2
Dual specificity mitogen-activated protein kinase kinase 1 (Homo sapiens), sequence (Q02750 whole entry, the tested form may be a part): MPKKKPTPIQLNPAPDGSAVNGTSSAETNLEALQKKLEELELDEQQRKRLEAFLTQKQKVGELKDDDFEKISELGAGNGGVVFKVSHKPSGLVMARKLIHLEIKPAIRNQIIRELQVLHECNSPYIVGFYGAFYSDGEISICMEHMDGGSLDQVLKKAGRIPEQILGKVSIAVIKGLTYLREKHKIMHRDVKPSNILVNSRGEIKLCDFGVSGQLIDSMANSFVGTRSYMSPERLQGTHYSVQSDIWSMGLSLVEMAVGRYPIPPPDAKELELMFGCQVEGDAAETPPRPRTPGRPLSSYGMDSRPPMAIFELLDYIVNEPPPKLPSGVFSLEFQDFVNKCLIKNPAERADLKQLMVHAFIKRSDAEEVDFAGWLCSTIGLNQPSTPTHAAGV

[6] = Half life in human liver microsomes at 1 uM preincubated for 10 mins followed by NADPH addition and measured up to 40 mins by LC-MS/MS analysis; assay type: ADME, Microsome
How it was run: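 Human or mouse liver microsomes, each run separately, in 100 mM KxPO4 pH 7.4 with 10 mM MgCl2 and 1 μM test compound. Pre-incubated 10 min at 37 °C, then started with 1 mM NADPH. Quenched in acetonitrile stop solution at 0, 10, 20 and 40 min, centrifuged, diluted and analysed by LC-MS/MS.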

[7] = target: T2, Tyrosine-protein kinase ABL1; experiment: Inhibition of ABL1 in human HEK293T cells assessed as cell death at 30 to 270 nM measured after 48 hrs in presence of 1 uM imatinib; assay type: cell-based; settings: hek-293t, 0.27 µM, in the assay text read “3 uM imatinib” for “1 uM imatinib”; how it was run: as §3
[8] = Cytotoxicity against mouse R7T1 cells assessed as reduction in cell viability measured after 48 hrs by Hoechst 33342 staining based analysis
How it was run: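 Mouse R7T1 β-cells cultured in high-glucose DMEM with 10% FBS, doxycycline and pyruvate, plated at 25,000 cells/well. Treated in quadruplicate 6 h later (0.169–10,000 nM) for 48 h. Cells fixed in paraformaldehyde and stained with 4 μM Hoechst 33342; nuclei counted by high-content imaging.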

[9] = target: Maternal embryonic leucine zipper kinase (Homo sapiens, UniProt Q14680); experiment: Inhibition of wild-type human full length MELK (M1 to V651 residues) expressed in bacterial expression system assessed as residual activity at 500 nM by Kinomescan method relative to control; how it was run: as §2
Maternal embryonic leucine zipper kinase, sequence (Q14680 whole entry, looked up, the tested form may be a part): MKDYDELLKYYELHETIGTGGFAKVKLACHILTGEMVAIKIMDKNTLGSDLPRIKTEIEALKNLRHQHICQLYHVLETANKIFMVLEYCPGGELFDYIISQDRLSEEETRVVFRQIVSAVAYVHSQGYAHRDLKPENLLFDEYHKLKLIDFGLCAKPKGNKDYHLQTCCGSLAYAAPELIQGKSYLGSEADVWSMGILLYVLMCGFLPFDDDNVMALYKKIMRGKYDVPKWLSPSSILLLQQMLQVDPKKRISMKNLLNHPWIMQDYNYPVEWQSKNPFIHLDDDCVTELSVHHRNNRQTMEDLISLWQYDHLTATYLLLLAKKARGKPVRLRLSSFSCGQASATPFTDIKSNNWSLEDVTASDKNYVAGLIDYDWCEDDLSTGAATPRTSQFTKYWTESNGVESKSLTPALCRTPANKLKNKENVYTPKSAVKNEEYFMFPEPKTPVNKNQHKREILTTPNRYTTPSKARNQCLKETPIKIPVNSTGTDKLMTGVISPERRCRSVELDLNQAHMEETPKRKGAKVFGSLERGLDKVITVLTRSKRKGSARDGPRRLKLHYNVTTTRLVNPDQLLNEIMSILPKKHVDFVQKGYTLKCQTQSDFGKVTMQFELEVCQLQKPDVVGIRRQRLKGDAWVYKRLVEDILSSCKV

[10] = target: T1, Dual specificity tyrosine-phosphorylation-regulated kinase 1A; experiment: Inhibition of DYRK1A in human pancreatic islets assessed as induction of pancreatic beta-cells replication measured after 48 hrs by Hoechst 33342 staining based analysis
How it was run: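 Human islets (85-95% purity) rested 12 h in low-glucose DMEM with 10% FBS and 20 nM exendin-4. Dispersed to single cells and plated on 804G-conditioned-matrix 384-well plates for 48 h. Treated 48 h, then fixed with 4% PFA. Stained with anti-insulin, anti-Ki-67 and 4 μM Hoechst 33342; Ki67+Insulin+/Insulin+ scored by high-content imaging against per-plate cutoffs.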

[11] = target: T2, Tyrosine-protein kinase ABL1; experiment: Inhibition of wild-type human phosphorylated ABL1 (S229 to K512 residues) expressed in mammalian expression system assessed as residual activity at 500 nM by Kinomescan method relative to control; how it was run: as §2
AURKB (Aurora kinase B) [12] = target: T3, AURKB (Aurora kinase B); experiment: Inhibition of AURKB in human HEK293T cells assessed as reduction in cell viability at 270 nM measured after 48 hrs in presence of 3 uM MK-5108 relative to control; assay type: cell-based, HEK-293T; how it was run: as §3
AURKB (Aurora kinase B) [13] = target: T3, AURKB (Aurora kinase B); experiment: Inhibition of AURKB in human HEK293T cells assessed as reduction in cell viability at 90 to 270 nM measured after 48 hrs in presence of 40 nM AZD-1152-HQPA relative to control; assay type: cell-based, HEK-293T; how it was run: as §3
HEK-293T = experiment: Cytotoxicity against human HEK293T cells transfected with DYRK1A co-tranfected with Renilla plasmid, pGL3-NFAT and NFATc1 assessed as reduction in luciferase activity by measuring cell number; assay type: cell-based; settings: hek-293t; how it was run: as §1
Aurora kinase B [14] = target: T4, Aurora kinase B (Homo sapiens, UniProt Q96GD4); experiment: Inhibition of AURKB in human HEK293T cells assessed as reduction in cell viability at 30 to 70 nM measured after 48 hrs; assay type: cell-based; settings: hek-293t, 0.27 µM, in the assay text read “30 to 270 nM” for “30 to 70 nM”; how it was run: as §3
T4 sequence (Q96GD4 whole entry, the tested form may be a part): as the sequence (Q96GD4 whole entry) above

Aurora kinase B [15] = target: T4, Aurora kinase B; experiment: Inhibition of wild-type human partial length AURKB (D25 to A303 residues) expressed in mammalian expression system assessed as residual activity at 500 nM by Kinomescan method relative to control; how it was run: as §2
[16] = Selectivity index, ratio of CC50 for mouse R7T1 cells assessed as reduction in cell viability measured after 48 hrs by Hoechst 33342 staining based analysis to MEC for inhibition of DYRK1A in human pancreatic islets assessed as induction of pancreatic beta-cells replication measured after 48 hrs by Hoechst 33342 staining based analysis
AURKB (Aurora kinase B) [17] = target: T3, AURKB (Aurora kinase B); experiment: Inhibition of AURKB in human HEK293T cells assessed as reduction in cell viability at 90 nM measured after 48 hrs in presence of 3 uM MK-5108 relative to control; assay type: cell-based, HEK-293T; how it was run: as §3
Aurora kinase B [18] = target: T4, Aurora kinase B; experiment: Inhibition of AURKB in human HEK293T cells assessed as reduction in cell viability at 270 nM measured after 48 hrs in presence of 10 uM TAK-733; assay type: cell-based; settings: hek-293t, 0.27 µM; how it was run: as §3
[19] = target: Dual specificity mitogen-activated protein kinase kinase 2 (Homo sapiens) (UniProt P36507); experiment: Inhibition of wild-type human full length MEK2 (M1 to V400 residues) expressed in mammalian expression system assessed as residual activity at 500 nM by Kinomescan method relative to control; how it was run: as §2
Dual specificity mitogen-activated protein kinase kinase 2 (Homo sapiens), sequence (P36507 whole entry, the tested form may be a part): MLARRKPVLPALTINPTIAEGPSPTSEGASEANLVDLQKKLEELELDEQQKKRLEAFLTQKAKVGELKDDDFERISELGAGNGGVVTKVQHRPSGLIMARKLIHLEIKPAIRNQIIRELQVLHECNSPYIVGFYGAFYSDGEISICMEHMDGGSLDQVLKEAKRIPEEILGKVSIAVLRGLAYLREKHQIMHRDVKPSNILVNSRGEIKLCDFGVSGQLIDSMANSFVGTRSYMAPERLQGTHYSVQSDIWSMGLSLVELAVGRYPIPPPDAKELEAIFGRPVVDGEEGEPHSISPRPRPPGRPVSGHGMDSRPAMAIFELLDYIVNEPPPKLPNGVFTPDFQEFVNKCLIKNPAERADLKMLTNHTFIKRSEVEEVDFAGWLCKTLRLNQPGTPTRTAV

[20] = target: T5, Aurora kinase A (Homo sapiens) (UniProt O14965); experiment: Inhibition of wild-type human partial length AURKA (E122 to K401 residues) expressed in mammalian expression system assessed as residual activity at 500 nM by Kinomescan method relative to control; how it was run: as §2
T5 sequence (whole entry): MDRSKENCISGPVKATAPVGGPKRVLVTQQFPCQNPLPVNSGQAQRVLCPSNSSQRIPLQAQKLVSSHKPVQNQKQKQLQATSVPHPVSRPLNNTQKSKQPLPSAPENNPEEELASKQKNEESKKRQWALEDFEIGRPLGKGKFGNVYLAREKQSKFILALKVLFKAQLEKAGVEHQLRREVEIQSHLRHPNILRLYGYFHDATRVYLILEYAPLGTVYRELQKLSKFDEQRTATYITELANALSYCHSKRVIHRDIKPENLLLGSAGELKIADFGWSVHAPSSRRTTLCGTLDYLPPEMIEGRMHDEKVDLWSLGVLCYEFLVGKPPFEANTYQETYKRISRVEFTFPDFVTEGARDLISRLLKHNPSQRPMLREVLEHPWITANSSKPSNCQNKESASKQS

[21] = target: T1, Dual specificity tyrosine-phosphorylation-regulated kinase 1A; experiment: Inhibition of wild-type human partial length DYRK1A (H129 to S509 residues) expressed in mammalian expression system assessed as residual activity at 500 nM by Kinomescan method relative to control; how it was run: as §2
AURKB (Aurora kinase B) [22] = target: T3, AURKB (Aurora kinase B); experiment: Inhibition of AURKB in human HEK293T cells assessed as reduction in cell viability at 90 to 270 nM measured after 48 hrs in presence of 40 nM MLN-8054 relative to control; assay type: cell-based, HEK-293T; how it was run: as §3
[23] = target: T2, Tyrosine-protein kinase ABL1; experiment: Inhibition of ABL1 in human HEK293T cells assessed as cell death at 30 to 270 nM measured after 48 hrs in presence of 1 uM dasatinib; assay type: cell-based; settings: hek-293t, 0.27 µM; how it was run: as §3

Papp at 2 h [1]: 4.03 ×10⁻⁶ cm/s | EC50 [2]: 0.223 µM | Activity [3]: 43% | Activity [5]: 69% | t1/2 [6]: 32 min | Activity [9]: 4.7% | MEC [10]: 27 nM | Activity [11]: 43% | Activity (Aurora kinase B [15]): 67% | Activity [19]: 55% | Activity [20]: 97% | Activity [21]: 0%
Structure (SMILES): CCOC(=O)c1cnc2ccc(-c3ccncc3)nc2c1N[C@H]1CC[C@H](CN(C)C)CC1
Ratio CC50/EC50 (Homo sapiens): 36 | inhibition at 48 h, 0.03 µM (AURKB (Aurora kinase B) [4]): 31% | inhibition (INH) [7]: Not Active | CC50 [8]: 3.86 µM | inhibition at 48 h, 0.27 µM (AURKB (Aurora kinase B) [12]): 34% | inhibition at 48 h, up to 0.27 µM (AURKB (Aurora kinase B) [13]): 67% | CC50 (HEK-293T): 8.05 µM | inhibition (INH) (Aurora kinase B [14]): Not Active | Selectivity Index [16]: 143 | inhibition at 48 h, 0.09 µM (AURKB (Aurora kinase B) [17]): 36% | inhibition (INH) (Aurora kinase B [18]): Not Active | inhibition at 48 h, up to 0.27 µM (AURKB (Aurora kinase B) [22]): 50% | inhibition (INH) [23]: Not Active
